Experimental data from ChEMBL document CHEMBL1806410, “Design and synthesis of pyridine-substituted itraconazole analogues with improved antifungal activities, water solubility and bioavailability” (Bioorg Med Chem Lett, 2011).
Converted amounts (≈) assume the structure as drawn.

What was measured:
Pichia kudriavzevii [1] = experiment: Antifungal activity against Candida krusei JLC 30366 by broth microdilution method; assay type: functional
Outline: (§1)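 MICs were determined by broth microdilution following NCCLS guidelines (M38-P for filamentous fungi). The panel covered four yeast species and two Aspergillus species, with two strains per species. Itraconazole served as positive control.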

[2] = Solubility of the compound in water at pH 7.4; assay type: physicochemical; conditions: buffer, BLD = below limit of detection
[3] = AUC (0 to t) in rat at 10 mg/kg, po administered as single dose; assay type: ADME, organism-based; design: dose 10 mg/kg, route oral; conditions: plasma
Outline: (§2)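 Rats received a single dose of compound, either oral (10 mg/kg) or intravenous (10, 5 or 2.5 mg/kg). Plasma levels were followed, and the reported parameters were Cmax, Tmax, AUC0–t, half-life, clearance and bioavailability (F).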

[4] = Half life in rat at 10 mg/kg, iv administered as single dose; assay type: ADME, organism-based; design: dose 10 mg/kg, route intravenous; conditions: in vivo; outline: as §2
Aspergillus fumigatus [5] = experiment: Antifungal activity against Aspergillus fumigatus JLC 30506 by broth microdilution method; assay type: functional; outline: as §1
[6] = Tmax in rat at 10 mg/kg, po administered as single dose; assay type: ADME, organism-based; design: dose 10 mg/kg, route oral; conditions: in vivo; outline: as §2
[7] = Cmax in rat at 10 mg/kg, po administered as single dose; assay type: ADME, organism-based; design: dose 10 mg/kg, route oral; conditions: in vivo; outline: as §2
Pichia kudriavzevii [8] = experiment: Antifungal activity against Candida krusei JLC 30386 by broth microdilution method; assay type: functional; outline: as §1
Aspergillus flavus [9] = experiment: Antifungal activity against Aspergillus flavus JLC 40437 by broth microdilution method; assay type: functional; outline: as §1
Candida parapsilosis [10] = experiment: Antifungal activity against Candida parapsilosis JLC 30365 by broth microdilution method; assay type: functional; conditions: Lodderomyces parapsilosis; outline: as §1
Candida parapsilosis [11] = experiment: Antifungal activity against Candida parapsilosis JLC 30275 by broth microdilution method; assay type: functional; conditions: Lodderomyces parapsilosis; outline: as §1
[12] = Half life in rat at 10 mg/kg, po administered as single dose; assay type: ADME, organism-based; design: dose 10 mg/kg, route oral; conditions: in vivo; outline: as §2
Candida albicans [13] = experiment: Antifungal activity against Candida albicans JLC 30364 by broth microdilution method; assay type: functional; outline: as §1
Candida albicans [14] = experiment: Antifungal activity against Candida albicans JLC 31374 by broth microdilution method; assay type: functional; outline: as §1
[15] = AUC (0 to t) in rat at 10 mg/kg, iv administered as single dose; assay type: ADME, organism-based; design: dose 10 mg/kg, route intravenous; conditions: plasma; outline: as §2
[16] = Oral bioavailability in rat at 10 mg/kg, administered as single dose; assay type: ADME, organism-based; conditions: in vivo; outline: as §2
Cryptococcus neoformans [17] = experiment: Antifungal activity against Cryptococcus neoformans JLC 50123 by broth microdilution method; assay type: functional; outline: as §1
Cryptococcus neoformans [18] = experiment: Antifungal activity against Cryptococcus neoformans JLC 50122 by broth microdilution method; assay type: functional; outline: as §1
[19] = Clearance in rat at 10 mg/kg, iv administered as single dose; assay type: ADME, organism-based; design: dose 10 mg/kg, route intravenous; conditions: in vivo; outline: as §2
Aspergillus flavus [20] = experiment: Antifungal activity against Aspergillus flavus JLC 30784 by broth microdilution method; assay type: functional; outline: as §1
[21] = Solubility of the compound in water at pH 1.2; assay type: physicochemical
Aspergillus fumigatus [22] = experiment: Antifungal activity against Aspergillus fumigatus JLC 30883 by broth microdilution method; assay type: functional; outline: as §1
[23] = Clearance in rat at 5 mg/kg, iv administered as single dose; assay type: ADME, organism-based; design: dose 5 mg/kg, route intravenous; conditions: in vivo; outline: as §2
[24] = Half life in rat at 5 mg/kg, iv administered as single dose; assay type: ADME, organism-based; design: dose 5 mg/kg, route intravenous; conditions: in vivo; outline: as §2
[25] = AUC (0 to t) in rat at 5 mg/kg, iv administered as single dose; assay type: ADME, organism-based; design: dose 5 mg/kg, route intravenous; conditions: plasma; outline: as §2
Salmonella typhimurium = experiment: Mutagenic activity in Salmonella Typhimurium assessed as number of revertants colonies after 48 hrs by Ames test; assay type: toxicity, organism-based; conditions: salmonella enterica subsp. enterica serovar typhimurium
Outline: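 Plate incorporation protocol without S9 mix. About 10^9 bacterial cells in culture medium were mixed with test compound in DMSO and poured onto hardened agar, in triplicate plates. Plates were incubated at 37 °C for 48 h, then revertant colonies were counted and reported as mean ± standard deviation.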

[26] = Clearance in rat at 2.5 mg/kg, iv administered as single dose; assay type: ADME, organism-based; design: dose 2.5 mg/kg, route intravenous; conditions: in vivo
Outline: (§3)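 Rats received a single iv dose. Drug levels were measured in plasma. Parameters came from the plasma concentration–time data: AUC over 0–t in ng h/mL, clearance (CL) in L/h/kg, and half-life in h.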

[27] = Half life in rat at 2.5 mg/kg, iv administered as single dose; assay type: ADME, organism-based; design: dose 2.5 mg/kg, route intravenous; conditions: in vivo; outline: as §3
[28] = Acute toxicity in po dosed ICR mouse assessed as mortality after 10 days; assay type: organism-based; conditions: in vivo
Outline: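 Single oral dose on day 0 at 100, 144, 207, 299, 430 or 619 mg/kg. Animals were watched continuously for 10 days, recording deaths and signs of toxicity. LD50 was calculated by a modified Kaber method.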

[29] = AUC (0 to t) in rat at 2.5 mg/kg, iv administered as single dose; assay type: ADME, organism-based; design: dose 2.5 mg/kg, route intravenous; conditions: plasma; outline: as §3

Row | SMILES | MIC (Pichia kudriavzevii [1]) | AUC(0-t) [3] | half-life [4] | MIC (Aspergillus fumigatus [5]) | Tmax [6] | Cmax [7] | MIC (Pichia kudriavzevii [8]) | MIC (Aspergillus flavus [9]) | MIC (Candida parapsilosis [10]) | MIC (Candida parapsilosis [11]) | half-life [12] | MIC (Candida albicans [13]) | MIC (Candida albicans [14]) | AUC(0-t) [15] | bioavailability [16] | MIC (Cryptococcus neoformans [17]) | MIC (Cryptococcus neoformans [18]) | MIC (Aspergillus flavus [20]) | solubility ([21]; water, read-out: solubility) | MIC (Aspergillus fumigatus [22]) | further results
1 | CC(C)n1ncn(-c2ccc(N3CCN(c4ccc(OC[C@H]5CO[C@](Cn6cncn6)(c6ccc(F)cc6F)O5)cc4)CC3)nc2)c1=O | 0.0625 µg/mL (≈ 0.0947 µM) | 2710 ng·h/mL | 4.18 h | 0.25 µg/mL (≈ 0.379 µM) | 1.88 h | 712 ng/mL | 0.0625 µg/mL (≈ 0.0947 µM) | 0.125 µg/mL (≈ 0.189 µM) | 0.125 µg/mL (≈ 0.189 µM) | 0.125 µg/mL (≈ 0.189 µM) | 1.26 h | 0.0075 µg/mL (≈ 0.0114 µM) | 0.0075 µg/mL (≈ 0.0114 µM) | 7730 ng·h/mL | 35% | 0.25 µg/mL (≈ 0.379 µM) | 0.25 µg/mL (≈ 0.379 µM) | 0.125 µg/mL (≈ 0.189 µM) | 1680 µg/mL (≈ 2550 µM) | 0.25 µg/mL (≈ 0.379 µM) | solubility [2]: BLD; clearance [19]: 21.2 mL/min/kg
2 | CC(C)Cn1ncn(-c2ccc(N3CCN(c4ccc(OC[C@H]5CO[C@](Cn6cncn6)(c6ccc(F)cc6F)O5)cc4)CC3)nc2)c1=O | 0.0625 µg/mL (≈ 0.0928 µM) | 1610 ng·h/mL |  | 0.25 µg/mL (≈ 0.371 µM) | 2 h | 392 ng/mL | 0.0625 µg/mL (≈ 0.0928 µM) | 0.0625 µg/mL (≈ 0.0928 µM) | 0.125 µg/mL (≈ 0.186 µM) | 0.125 µg/mL (≈ 0.186 µM) | 2.18 h | 0.03 µg/mL (≈ 0.0445 µM) | 0.03 µg/mL (≈ 0.0445 µM) |  | 21.7% | 0.5 µg/mL (≈ 0.742 µM) | 0.5 µg/mL (≈ 0.742 µM) | 0.0625 µg/mL (≈ 0.0928 µM) | 2330 µg/mL (≈ 3460 µM) | 0.25 µg/mL (≈ 0.371 µM) | clearance [23]: 23.5 mL/min/kg; half-life [24]: 1.43 h; AUC(0-t) [25]: 3710 ng·h/mL
3 | CC(C)(CO)Cn1ncn(-c2ccc(N3CCN(c4ccc(OC[C@H]5CO[C@](Cn6cncn6)(c6ccc(F)cc6F)O5)cc4)CC3)cn2)c1=O | < 0.0156 µg/mL | 1900 ng·h/mL |  | 0.03 µg/mL (≈ 0.0426 µM) | 3 h | 297 ng/mL | < 0.0156 µg/mL | < 0.0156 µg/mL | < 0.0156 µg/mL | < 0.0156 µg/mL | 3.41 h | 0.0156 µg/mL (≈ 0.0222 µM) | 0.0156 µg/mL (≈ 0.0222 µM) |  | 42.2% | < 0.0156 µg/mL | < 0.0156 µg/mL | < 0.0156 µg/mL | 190 µg/mL (≈ 270 µM) | 0.03 µg/mL (≈ 0.0426 µM) | Activity (Salmonella typhimurium): Non-toxic; clearance [26]: 36.7 mL/min/kg; half-life [27]: 2.3 h; LD50 at 240 h [28]: 278 mg/kg; AUC(0-t) [29]: 1120 ng·h/mL
4 | CCC(C)n1ncn(-c2ccc(N3CCN(c4ccc(OCC5COC(Cn6cncn6)(c6ccc(Cl)cc6Cl)O5)cc4)CC3)cc2)c1=O (configuration not stated) [ITRACONAZOLE] | 0.0625 µg/mL (≈ 0.0886 µM) | 27.5 ng·h/mL | 22 h | 0.25 µg/mL (≈ 0.354 µM) | 3 h | 6.28 ng/mL | 0.0625 µg/mL (≈ 0.0886 µM) | 0.125 µg/mL (≈ 0.177 µM) | 0.25 µg/mL (≈ 0.354 µM) | 0.25 µg/mL (≈ 0.354 µM) | 2.57 h | 0.125 µg/mL (≈ 0.177 µM) | 0.125 µg/mL (≈ 0.177 µM) | 343 ng·h/mL | 8% | 1 µg/mL (≈ 1.42 µM) | 1 µg/mL (≈ 1.42 µM) | 0.125 µg/mL (≈ 0.177 µM) |  | 0.25 µg/mL (≈ 0.354 µM) | clearance [19]: 322 mL/min/kg; solubility ([21]; buffer): 16 µg/mL (≈ 22.7 µM)
